# Published values of several laboratories.
# Protocols differ between the studies behind these lines.
# Target: Mitogen-activated protein kinase 4 (MAPK4, Homo sapiens, UniProt P31152)
SMILES,test,conditions,remaining binding
FC(F)(F)Oc1cccc(-c2cnc3ccc(-c4ccncc4)nn23)c1,"cell-free assay, competition with immobilised ligand",5 µM,100%
O=C(c1ccc(Nc2ncc(Cl)c(-c3ccc(Cl)s3)n2)cc1)N1CCC(N2CCCC2)CC1,"binding, competition with immobilised ligand",1 µM,0.3%
C[C@H]1CCN(c2nccc(-c3cnn4ncccc34)n2)C1,binding,1 µM,93%
O=C(c1ccc(Nc2nccc(-c3cc4ccccc4s3)n2)cc1)N1CCC(N2CCCC2)CC1,"binding, competition with immobilised ligand",1 µM,74%
CCS(=O)(=O)c1cc2cc(C[C@](O)(CC(C)(C)c3ccc(F)cc3C(N)=O)C(F)(F)F)[nH]c2cn1,"cell-free assay, competition with immobilised ligand",1 µM,100%
CN(C)c1nccc(-c2cnn3ncccc23)n1,binding,1 µM,100%
CCN1CCN(Cc2ccc(C(=O)Nc3ccc(C)c(Oc4ccc5c(c4)CC(=O)N5)c3)cc2C(F)(F)F)CC1,"binding, competition with immobilised ligand",1 µM,100%
O=C(Nc1ccc(Oc2ccc(F)cc2)cc1)N1CCc2ncccc2[C@H]1c1ccc(F)cc1,"cell-free assay, competition with immobilised ligand",1 µM,95%
COc1cnc(Nc2cccc(S(N)(=O)=O)c2)nc1N1CCN(c2ccccc2)CC1,"binding, competition with immobilised ligand",1 µM,96%
CS(=O)(=O)N1CCCC(NC(=O)[C@H](CCC2CCCCC2)NC(=O)c2ccc(CNC(=O)c3cnc4ccccn34)cc2)C1 (stereo partly drawn),"cell-free assay, competition with immobilised ligand",0.1 µM,100%
Nc1ncc2c(n1)-c1c([nH]c3ccc(C#CC4CC4)cc13)CCCC2,"binding, competition with immobilised ligand",1 µM,96%
CO[C@@H](C)c1c(Nc2ccc([C@@H](N(C)C(=O)C3CCS(=O)(=O)CC3)C(F)(F)F)cc2)cnc2cc(Cl)nn12,"cell-free assay, competition with immobilised ligand",1 µM,100%
c1cncc(-c2cccc(Nc3nccc(NC4CCCCC4)n3)c2)c1,"binding, competition with immobilised ligand",10 µM,95%
Cc1cnn2ncc(-c3ccnc(N(C)C)n3)c2c1,binding,1 µM,94%
O=C(Nc1cnc(Oc2ccc(F)cc2)nc1)N1CCc2ncccc2[C@@H]1c1ccc(F)cc1,"cell-free assay, competition with immobilised ligand",1 µM,95%
c1cnn2ncc(-c3ccnc(N4CCC45COC5)n3)c2c1,binding,1 µM,83%
O=C(Nc1c[nH]nc1C(=O)NC1CCNCC1)c1cc(F)cc(F)c1,"binding, competition with immobilised ligand",1 µM,100%
COc1ccnn2ncc(-c3ccnc(N(C)C)n3)c12,binding,1 µM,100%
O=C(NCCCN1CCOCC1)c1ccc(Nc2nccc(-c3cc4ccccc4s3)n2)cc1,"binding, competition with immobilised ligand",1 µM,88%
N[C@H]1CCN(c2nccc(-c3cnn4ncccc34)n2)C1,binding,1 µM,100%
CCCOc1ccc([C@H]2[C@H](C(=O)O)[C@@H](c3ccc4c(c3)OCO4)CN2CC(=O)Nc2c(CC)cccc2CC)cc1,"cell-free assay, competition with immobilised ligand",1 µM,93%
